Screens (PubChem)
Hits are enriched below; roughly 3.3% of the tested compounds scored in any of these assays.
rCAG binder – binds r(CAG) RNA repeats. r(CAG) RNA repeat, TO-PRO-1 dye displacement fluorescence. inhibition, % at 3 µM. 370,000 tested, 1.3% active. AID 651821;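 active = inhibition above the plate cutoff, the mean of all test compounds on that plate plus 3 SD, cut at about 35% in these data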;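 note: 0% = DMSO alone and 100% = 100 µM mitoxantrone as full dye displacement; higher means more dye released from RNA so lower well fluorescence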
HTRA1 inh – inhibitors of human serine peptidase HTRA1; Q92743; recombinant HTRA1, FP-rhodamine activity-based probe, fluorescence polarization; inhibition, % at 5.96 µM; 340,000 tested, 0.5% active; AID 504803; in the data active = inhibition above about 36%;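 note: 0% = enzyme with DMSO and 100% = wells lacking enzyme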
SIAE primary – human SIAE inhibition, primary screen | Q9HAT2 | SIAE FP-Rh probe binding, fluorescence polarization | inhibition, % at 9.66 µM | 370,000 tested, 0.69% active | AID 1053197;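 active = inhibition above a cutoff: mean of compounds within the control limits plus 3 SD of those, cut at about 17% in these data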;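 note: 0% = plate median of compound wells and 100% = probe without SIAE protein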
PRMT1 FP inh – PRMT1 (human) inhibition, primary screen; Q99873; recombinant PRMT1, activity-based probe fluorescence polarization; inhibition, % at 2.79 µM; 370,000 tested, 1.3% active; AID 652257;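 active = inhibition above about 21% made by adding two undisclosed values, limit read from the data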
Target sequence (Q99873 whole entry, looked up): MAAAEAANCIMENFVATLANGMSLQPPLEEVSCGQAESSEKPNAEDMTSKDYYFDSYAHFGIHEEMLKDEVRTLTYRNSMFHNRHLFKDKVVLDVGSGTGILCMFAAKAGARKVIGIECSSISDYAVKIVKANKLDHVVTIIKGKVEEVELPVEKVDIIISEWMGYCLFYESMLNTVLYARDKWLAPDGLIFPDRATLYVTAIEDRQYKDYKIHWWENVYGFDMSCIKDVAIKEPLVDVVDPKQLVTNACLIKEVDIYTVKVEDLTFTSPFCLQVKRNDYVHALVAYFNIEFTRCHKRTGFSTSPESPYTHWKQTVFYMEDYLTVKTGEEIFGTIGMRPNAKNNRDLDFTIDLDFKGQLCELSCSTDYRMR
mABHD4 FP – inhibitors of mouse ABHD4 | Q8VD66 | purified mABHD4, FP-Rh probe fluorescence polarization | inhibition, % at 8.92 µM | 370,000 tested, 0.54% active;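 active = inhibition exceeding the mean over every tested compound plus 3 SD, cut at about 30% in these data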;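 note: 0% = plate median of compound wells and 100% = S159A mutant with DMSO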
Target sequence (Q8VD66 whole entry, looked up): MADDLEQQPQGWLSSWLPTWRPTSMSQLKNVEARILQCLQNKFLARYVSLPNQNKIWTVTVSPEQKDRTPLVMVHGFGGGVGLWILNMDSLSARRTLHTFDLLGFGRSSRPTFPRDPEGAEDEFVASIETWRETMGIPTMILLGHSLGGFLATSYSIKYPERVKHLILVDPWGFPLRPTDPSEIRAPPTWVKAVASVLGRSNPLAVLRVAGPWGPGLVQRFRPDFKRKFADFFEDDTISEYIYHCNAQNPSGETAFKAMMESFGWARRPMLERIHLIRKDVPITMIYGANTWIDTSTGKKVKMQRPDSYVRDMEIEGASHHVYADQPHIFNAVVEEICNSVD
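System: mouse ABHD4 enzyme, wild type / Medium: HEPES pH 7.0, NaCl, Pluronic buffer / Reagent: FP-Rh activity-based fluorescent probe / Control set: S159A mutant high control, sample median low control / Detection: fluorescence polarization with parallel and perpendicular emission, 525/598 nm / Schedule: 45 min + 60 min at 25 °C / Compound dosing: 8.92 µM, single dose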
rCAG bind conf – r(CAG) RNA repeat binding, confirmation. shares compounds with rCAG binder. TO-PRO-1 dye displacement fluorescence. inhibition, % at 3 µM. 4,300 tested, 70% active. AID 652065;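 active = inhibition above a per-plate cutoff, the mean inhibition of sample wells plus 3 SD, cut at about 35% in these data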;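 note: loss of TO-PRO-1 fluorescence as compound displaces dye from 1x1 AA loop RNA; 0% = DMSO only wells and 100% = 100 µM mitoxantrone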
DNA CAG counter – disrupts DNA CAG TO-PRO-1 complex, flagging rCAG hits; d(CAG) DNA oligo TO-PRO-1 dye displacement, fluorescence; 4,300 tested, 94% active; shares compounds with rCAG binder; inhibition, % at 3 µM; AID 652068;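 active = inhibition above its plate's cutoff, the mean test-well inhibition plus 3 SD, cut at about 4.8% in these data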;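 note: 0% = DNA dye mix with DMSO and 100% = 100 µM mitoxantrone; hits displace the dye from DNA and so lower well fluorescence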
PRMT1 inh conf – PRMT1 (human) inhibition, FP confirmation | recombinant His-PRMT1, activity-based probe fluorescence polarization | 3,300 tested, 42% active | shares compounds with PRMT1 FP inh | inhibition, % at 2.79 µM;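 active = mean inhibition across replicates above the hit cutoff derived for the earlier primary screen, cut at about 22% in these data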
ABHD4 confirm – confirmation of mouse ABHD4 inhibitors; inhibition, % at 8.92 µM; shares compounds with mABHD4 FP; purified mABHD4, FP-Rh probe fluorescence polarization; 1,800 tested, 55% active;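 active = mean inhibition across replicates above the hit cutoff set in the primary screen, cut at about 30% in these data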;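 note: 0% = wild-type ABHD4 with DMSO and 100% = catalytically dead S159A mutant with DMSO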
* hit, by the source's call; . = no result shown.

SMILES | rCAG binder | HTRA1 inh | SIAE primary | PRMT1 FP inh | mABHD4 FP | rCAG bind conf | DNA CAG counter | ABHD4 confirm | others
COc1cc(/C=N/n2c(-c3cc(-c4ccccc4)n[nH]3)n[nH]c2=S)ccc1OCc1ccccc1 | 58* | . | -4 | 26* | -22 | 55* | 26* | . | PRMT1 inh conf=-1
Cc1ccc2nc(-c3ccccc3O)c(Nc3ccc4c(c3)OCCO4)n2c1 | 4 | 3 | 12 | 2 | -7 | . | . | .
CN(C)CCNc1ccc2nnn3c4ccc(O)cc4c(=O)c1c23 | 13 | 1 | 4 | 6 | 12 | . | . | .
Cc1cccc2c1c1ccc3c(c1n2C)C(=O)C=CC3=O | 39* | 31 | -9 | 12 | 48* | 20 | 13* | 71*
C=CCn1c(SCc2cccc(C(F)(F)F)c2)nnc1-c1ccc(OC)cc1 | -4 | . | 6 | -4 | 1 | . | . | .
O=C(N/N=C/c1c(O)n(Cc2ccco2)c(=O)[nH]c1=O)c1ccccc1 | 50* | 14 | 15 | 33* | 16 | 30 | 11* | . | PRMT1 inh conf=0
CC1=C2N=C(N)N(Cc3ccccc3)C(Cc3ccccc3)C2n2c(=O)n(-c3ccccc3)c(=O)n2C1 (stereo not drawn) | 15 | . | 6 | 2 | 8 | . | . | .
CN(c1ccc(O)cc1)c1nc(O)c(C2=c3ccccc3=NC2=O)s1 | 49* | 7 | 2 | 6 | 43* | 18 | 9.2* | 65*
O=[N+]([O-])c1c(Nc2ccccc2O)cc(Cl)c2nonc12 | 41* | 29 | 6 | 60* | 33* | 20 | 9.7* | 49* | PRMT1 inh conf=53*
O=C(NC(=S)N1CC=CCC1)c1ccccc1 | 4 | 0 | -2 | -4 | 2 | . | . | .
CCOC(=O)c1ccc(N2NC(=O)/C(=C/c3ccc(OC(=O)c4ccco4)c(OC)c3)C2=O)cc1 | 84* | . | 4 | 12 | 33* | 90* | 66* | 12
COc1ccc(N2CCN(c3ccc(N4C(=O)CC(C)C4=O)cc3[N+](=O)[O-])CC2)cc1 (stereo not drawn) | -2 | -8 | -1 | -1 | -4 | . | . | .
O=C(O)CC/C(=C\c1ccc(N2CCCC2)c([N+](=O)[O-])c1)c1nc2ccccc2s1 | 70* | 10 | -14 | 12 | 46* | 89* | 53* | 51*
COc1ccc(/C=N/NC(=O)c2nn(-c3ccc(Cl)cc3)c(=O)c3c(N)scc23)cc1 | 42* | 22 | 11 | 24* | 30* | 27 | 18* | 17
Cc1ccc(-c2csc(NC(=O)CSc3nc4ccccc4[nH]3)n2)cc1 | 14 | -61 | -7 | -1 | -45 | . | . | .
CCc1sc(C(C2C(=O)CC(C)(C)CC2=O)C2C(=O)CC(C)(C)CC2=O)cc1[N+](=O)[O-] | 37* | -4 | 0 | 48* | 9 | 23 | 6.4* | . | PRMT1 inh conf=50*
CSc1ccc(C(c2c(C(=O)O)[nH]c3ccccc23)c2c(C(=O)O)[nH]c3ccccc23)cc1 | 89* | -18 | 5 | -5 | 46* | 82* | 50* | 61*
O=P(c1ccccc1)(c1ccccc1)c1ccc(O)cc1 | -6 | 0 | -3 | 4 | 2 | . | . | .
COc1cc(NC(=S)N2CCN(CCO)CC2)c(OC)cc1Cl | 3 | 7 | 2 | -2 | 3 | . | . | .
COc1cc(/C=C2/CCCC(C(=O)C(F)(F)F)=C2O)ccc1O | 5 | 8 | -5 | 1 | 8 | . | . | .
O=C(CCc1ccc(S(=O)(=O)N2CCOCC2)cc1)N/N=C/c1ccc(F)cc1F | -3 | 1 | -1 | -3 | -4 | . | . | .
COc1cc(OC)cc(C(=O)NC2CCSC2=O)c1 (stereo not drawn) | 1 | 2 | -8 | 3 | 3 | . | . | .
O=C(CN1C(=O)/C(=C2\SC(=S)N(CCS(=O)(=O)O)C2=O)c2ccccc21)Nc1cccc(Br)c1 | 88* | -39 | -3 | 19 | 67* | 89* | 65* | 83*
COc1ccc(-c2csc(Nc3ccc(S(=O)(=O)Nc4cc(C)on4)cc3)n2)cc1C | 93* | -43 | 15 | -1 | 34* | 82* | 43* | 29
Cc1cc(C(c2ccc(C)o2)c2ccc(C)o2)c(O)c([N+](=O)[O-])c1 | 54* | 15 | 15 | 21 | 44* | 18 | 8.5* | 7
SMILES | rCAG binder | HTRA1 inh | SIAE primary | PRMT1 FP inh | mABHD4 FP | rCAG bind conf | DNA CAG counter | ABHD4 confirm | others
COc1ccccc1-c1n[nH]nc1C1=CC(=O)C[C@H](c2ccc(F)cc2)C1 | 12 | -12 | 2 | -4 | -7 | . | . | .
CC(C)C(=O)Nc1cccc(C(=O)Nc2ccccc2C(=O)O)c1 | 8 | 2 | -8 | -1 | -1 | . | . | .
Cc1nn(-c2ccccc2)c(Cl)c1/C=N/Nc1ccc(S(=O)(=O)Nc2ccccc2C(=O)O)cc1[N+](=O)[O-] | 52* | 6 | 18* | -1 | 42* | 92* | 65* | 62*
CN(c1ccccc1)c1ccc(/C=C(/CCC(=O)O)c2nc3ccccc3s2)cc1[N+](=O)[O-] | 77* | 33 | 7 | 11 | 46* | 82* | 43* | 56*
O=C(NCc1ccccc1)c1sc(=S)n2c1[nH]c(=O)c1ccccc12 | 47* | 10 | -17 | 3 | 32* | 83* | 50* | 42*
O=C1NN(c2ccccc2)C(=O)/C1=C\c1ccc(-c2cc([N+](=O)[O-])ccc2O)o1 | 36* | 15 | 2 | 1 | 34* | 44* | 19* | 44*
O=C(NN1C(=O)/C(=C/c2ccc(O)c([N+](=O)[O-])c2)SC1=S)c1ccccc1Cl | 39* | 3 | -8 | 28* | 49* | 15 | 5.5* | 37* | PRMT1 inh conf=15
COC(=O)C1CN(Cc2ccc(C)cc2)CCS(=O)(=O)N1Cc1cn(Cc2ccc(C)cc2)nn1 (stereo not drawn) | 2 | . | 9 | 0 | -3 | . | . | .
CCOc1ccc2nc(SC3CC(=O)N(c4ccc(OC)cc4)C3=O)sc2c1 (stereo not drawn) | 1 | 7 | -6 | 7 | 5 | . | . | .
Cc1ccc(NC(=O)CN2C(=O)S/C(=C\c3cccn3-c3cccc(C(=O)O)c3)C2=O)cc1C | 7 | -13 | -14 | -2 | 4 | . | . | .
O=C(NC(=Nc1nc2ccccc2o1)NC(=O)c1ccccc1)c1ccccc1 | 2 | -5 | 5 | -1 | 1 | . | . | .
N#Cc1c(NC(=O)c2cccc(S(=O)(=O)Nc3ccc(C(=O)O)cc3)c2)sc2c1CCCC2 | 61* | -2 | -8 | 1 | 36* | 46* | 17* | 30*
O=C1NC(=S)S/C1=C\c1cc(Cl)cc(Cl)c1O | 38* | -51 | -71 | 32* | -167 | 47* | 15* | . | PRMT1 inh conf=34*
COc1ccc(/C=N/NC(=O)c2nn(-c3ccccc3)c(=O)c3c(N)scc23)cc1 | 42* | 21 | 11 | 22* | 46* | 28 | 18* | 27
CSc1ccccc1NC(=O)CN(C)CC(=O)Nc1c(F)cccc1F | -1 | -1 | -2 | 6 | 21 | . | . | .
